Experimental findings from ChEMBL document CHEMBL3865800, “Design, synthesis and biological evaluation of 4-anilinoquinazoline derivatives as new c-myc G-quadruplex ligands” (Eur J Med Chem, 2016) are described below.

Data set [1] in a line: Binding affinity to 5'-FPu22T-3'-labelled c-myc G-quadruplex DNA (unknown origin) assessed as change in melting temperature by FRET assay. Put shortly: (§1)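 Fluorescence melting on real-time PCR instrument; 0.4 μM labelled oligonucleotide (FPu22T or duplex-forming F10T), ligand 2.0 μM, in 10 mM Tris-HCl pH 7.4 with 10 or 60 mM KCl; ex 470/em 530 nm at 1 °C steps over 37–99 °C, 30 s equilibration each; ΔTm = Tm(DNA+ligand) − Tm(DNA).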

A short description of data set [2]: Binding affinity to F10T duplex DNA (unknown origin) assessed as change in melting temperature by FRET assay. In short, it runs like this: as §1
The nature of data set [3]: Cytotoxicity against mouse primary mesangial cells assessed as reduction in cell viability after 48 hrs by MTT assay. The format is toxicity.
Data set [4] can be described thus: Binding affinity to 5'-FPu22T-3'-labelled c-myc G-quadruplex DNA (unknown origin) assessed as change in melting temperature at 2 uM in presence ds26 DNA of by FRET assay. Put shortly:
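FRET melting of 0.4 μM labelled FPu22T with ligand 2.0 μM, alone or with 10-fold (4 μM), 50-fold (20 μM) or 100-fold (40 μM) excess unlabelled duplex ds26 as competitor; Tris-HCl 10 mM pH 7.4 with 10 or 60 mM KCl; ex 470/em 530 nm read every 1 °C from 37–99 °C, 30 s hold; ΔTm = Tm(DNA+ligand) − Tm(DNA).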

Data set [5] in a line: Cytotoxicity against human Raji cells assessed as reduction in cell viability after 48 hrs by MTT assay. The class given is functional, cell-based.
Data set [6] is described as follows: Binding affinity to biotinylated 5'-Pu22-3'-labelled c-myc G-quadruplex DNA (unknown origin) after 240 secs by SPR assay. In short, it runs like this:
(§2)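 SPR: biotinylated Pu22 and biotinylated duplex folded in 50 mM Tris-HCl pH 7.4, 150 mM KCl, 0.005% Tween20, captured (~1000 RU) on separate flow cells with a blank reference; ligand 0.0625–10 μM in running buffer, 240 s association then 240 s dissociation at 25 °C; equilibrium KD derived.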

The nature of data set [7]: Cytotoxicity against human HeLa cells assessed as reduction in cell viability after 48 hrs by MTT assay. The class given is functional, cell-based.
The nature of data set [8]: Binding affinity to biotinylated double stranded DNA (unknown origin) after 240 secs by SPR assay. In short, it runs like this:
as §2

Data set [9] is described as follows: Selectivity ratio of Kd for double stranded DNA (unknown origin) to Kd for biotinylated 5'-Pu22-3'-labelled c-myc G-quadruplex DNA.
The nature of data set [10]: Cytotoxicity against human CA46 cells assessed as reduction in cell viability after 48 hrs by MTT assay. The format is functional, cell-based. The note with it: CA46, 48 h.
Data set [11] is described as follows: Cytotoxicity against human A549 cells assessed as reduction in cell viability after 48 hrs by MTT assay. The format is functional, cell-based. The note with it: A549, 48 h.

Activity calls are given as the source filed them. No cut-off for these calls is given here. A value given as a limit tells only on which side of the number the result lay.

Turning to `Oc1ccccc1-c1nc(Nc2ccc(OCCN3CCCC3)cc2)c2ccccc2n1`, the ΔTm in data set [1] was 1.6 °C; in [2], 0.2 °C.

`O=C(CCCN1CCCC1)Nc1ccc(Nc2nc(-c3ccccc3NC(=O)CCCN3CCCC3)nc3ccccc23)cc1`: the IC50 at 48 h in [3] was above 50 µM. The result in data set [4] was Active. Also, the ΔTm came out at 12.6 °C in data set [1] and 0.8 °C in data set [2]. The IC50 in data set [5] stood at 31.6 µM; in data set [7], 22.4 µM; in [10] it was 13.7 µM; in data set [11], 27.2 µM. For the same compound, the equilibrium dissociation constant (Kd) in [6] was 0.55 µM; in data set [8], above 10 µM. In addition, the Selectivity ratio in data set [9] is above 18.2.

For `CCN(CC)CCC(=O)Nc1ccc(Nc2nc(-c3ccccc3N)nc3ccccc23)cc1`, the IC50 at 48 h in data set [3] came out at 5.7 µM. The ΔTm in data set [1] was determined as 5.3 °C; in data set [2], 0.1 °C. Further, the IC50 in data set [5] was 14.5 µM; in data set [7], 7.2 µM; in data set [10], 3.3 µM; in [11] it was 9.1 µM. Besides, binding in data set [6] was put at a Kd of 4.68 µM.

In the case of `Oc1ccccc1-c1nc(Nc2ccc(OCCN3CCCCC3)cc2)c2ccccc2n1`, the ΔTm was found to be 1.4 °C in [1] and 0.2 °C in data set [2]. Also, the Kd in [6] was above 10 µM.

As to `CCN(CC)CCCNCCC(=O)Nc1ccc(Nc2nc(-c3ccccc3NC(=O)CCNCCCN(CC)CC)nc3ccccc23)cc1`, the IC50 at 48 h in data set [3] was above 50 µM. For the same compound, in data set [4], the result was Active. Moreover, the figures for the ΔTm in [1] and in data set [2] were 26.6 °C and 3.6 °C, respectively. Further, the IC50 in [5], in data set [7], in data set [10] and in data set [11] was above 50 µM each time. Besides, the results for the Kd in [6] and in [8] were 1.6 µM and 6.21 µM, respectively. Also, the Selectivity ratio in data set [9] turned out to be 3.9.

Turning to `O=C(CCN1CCOCC1)Nc1ccc(Nc2nc(-c3ccccc3NC(=O)CCN3CCOCC3)nc3ccccc23)cc1`, the IC50 at 48 h in [3] was above 50 µM. Also, the figures for the ΔTm in [1] and in [2] were 4.8 °C and 0.3 °C, respectively. For the same compound, the IC50 in data set [5], in data set [7], in [10] and in data set [11] was above 50 µM each time. In [6], the Kd is 1.33 µM.

Consider `CCN(CC)CCOc1ccc(Nc2nc(-c3ccccc3O)nc3ccccc23)cc1`, for which the ΔTm in [1] was determined as 0.4 °C; in data set [2], 0.1 °C. In data set [6], this compound came in with a dissociation constant (Kd) above 10 µM.

With `CN(C)CCCNCCC(=O)Nc1ccc(Nc2nc(-c3ccccc3NC(=O)CCNCCCN(C)C)nc3ccccc23)cc1`, the IC50 at 48 h in data set [3] is above 50 µM. Also, the result in [4] was Active. Moreover, the ΔTm in data set [1] was determined as 21.8 °C; in data set [2], 3.7 °C. In addition, the IC50 in data set [5], in data set [7], in [10] and in data set [11] was above 50 µM each time. Besides, the Kd was found to be 0.57 µM in data set [6] and 5.89 µM in data set [8]. For the same compound, the Selectivity ratio in data set [9] worked out at 10.3.

Regarding `CN1CCN(CCOc2ccc(Nc3nc(-c4ccccc4O)nc4ccccc34)cc2)CC1`, the values for the ΔTm in data set [1] and in [2] were 0.4 °C and 0.1 °C, respectively. Also, in [6], the Kd was above 10 µM.

On to `Oc1ccccc1-c1nc(Nc2ccc(OCCN3CCOCC3)cc2)c2ccccc2n1`, for which the ΔTm came to 0.7 °C in [1] and 0.1 °C in data set [2].

As to `CN(C)CCCNCCC(=O)Nc1ccc(C(=O)Nc2cc(Cl)ccc2-c2nc(NCCCN(C)C)c3ccccc3n2)cc1`, the figures for the ΔTm in data set [1] and in data set [2] were 16.6 °C and 0.6 °C, respectively.

With `CCN(CC)CC(=O)Nc1ccc(Nc2nc(-c3ccccc3NC(=O)CN(CC)CC)nc3ccccc23)cc1`, the IC50 at 48 h in data set [3] amounted to 2.7 µM. For the same compound, the figures for the shift in melting temperature (ΔTm) in [1] and in data set [2] were 8.8 °C and 0.3 °C, respectively. In addition, the IC50 is 6.5 µM in [5], 29.8 µM in data set [7], 3.14 µM in [10] and above 50 µM in data set [11]. The same compound had a Kd in [6] of 3.94 µM.

`O=C(CN1CCOCC1)Nc1ccc(Nc2nc(-c3ccccc3NC(=O)CN3CCOCC3)nc3ccccc23)cc1`: in data set [3], the IC50 at 48 h is above 50 µM. In addition, the ΔTm in data set [1] and in [2] was 0.2 °C throughout. The IC50 in data set [5] is 12 µM; in data set [7], above 50 µM; in data set [10], 2.14 µM; in data set [11], above 50 µM. In data set [6], the Kd was 8.08 µM.

As for `CCN(CC)CCC(=O)Nc1ccc(Nc2nc(-c3ccccc3)nc3ccccc23)cc1`, the IC50 at 48 h in [3] stood at 6.2 µM. The ΔTm in data set [1] was 4.6 °C; in data set [2], 0.2 °C. Moreover, the 50% inhibitory concentration (IC50) in data set [5] amounted to 8.5 µM; in [7], 8.3 µM; in data set [10], 3.6 µM; in data set [11], 17.6 µM. In data set [6], this compound gave an equilibrium dissociation constant (Kd) above 10 µM.

`CCN(CC)CC(=O)Nc1ccc(Nc2nc(Cl)nc3ccccc23)cc1`: the IC50 at 48 h in data set [3] was above 50 µM. The thermal shift (ΔTm) in data set [1] and in data set [2] was 0.1 °C throughout. The IC50 in data set [5] was above 50 µM; in data set [7] it was above 50 µM; in data set [10] it was 33.2 µM; in data set [11] it was above 50 µM.

For the compound `CCN(CC)CCC(=O)Nc1cc(Cl)ccc1-c1nc(NCCCN(C)C)c2ccccc2n1`, the ΔTm in data set [1] was 11.4 °C; in data set [2] it was 3.7 °C. Also, the values for the Kd in [6] and in [8] were 0.49 µM and 9.18 µM, respectively. The Selectivity ratio in data set [9] is 18.7.

For the compound `CCN(CC)CCC(=O)Nc1ccc(Nc2nc(Cl)nc3ccccc23)cc1`, the IC50 at 48 h in [3] was above 50 µM. For the same compound, the results for the ΔTm in data set [1] and in [2] were 1 °C and 0.1 °C, respectively. For the same compound, the half-maximal inhibitory concentration (IC50) is above 50 µM in [5], above 50 µM in data set [7], 31.3 µM in [10] and 45.3 µM in [11]. This compound also came in with a Kd in data set [6] of 5.52 µM.

`CCN(CC)CCNCCOc1ccc(Nc2nc(-c3ccccc3O)nc3ccccc23)cc1`: the ΔTm in data set [1] stood at 0.4 °C; in data set [2] it was 0.2 °C. In data set [6], this compound displayed a Kd above 10 µM.

For the compound `CCN(CC)CC(=O)Nc1ccc(Nc2nc(N(CC)CC)nc3ccccc23)cc1`, the IC50 at 48 h in data set [3] amounted to 10.2 µM. The ΔTm in data set [1] was found to be 10 °C; in data set [2] it was 0.4 °C. Besides, the IC50 in data set [5] is 13.5 µM; in [7], 21 µM; in data set [10] it was 4.2 µM; in data set [11], 20.8 µM. Besides, the Kd in [6] was 3.34 µM; in data set [8] it was above 10 µM. Further, the Selectivity ratio in data set [9] is above 3.

For `CCN(CC)CCOc1ccc(Nc2nc(N(CC)CC)nc3ccccc23)cc1`, the IC50 at 48 h in [3] was 9.8 µM. Besides, the values for the ΔTm in [1] and in data set [2] were 7.1 °C and 0.4 °C, respectively. Also, the IC50 amounted to 20.3 µM in data set [5], 17.4 µM in [7], 20.5 µM in data set [10] and 5 µM in data set [11]. The compound further displayed a Kd in data set [6] of 2.89 µM.

Regarding `CN1CCN(CC(=O)Nc2ccc(Nc3nc(-c4ccccc4NC(=O)CN4CCN(C)CC4)nc4ccccc34)cc2)CC1`, the IC50 at 48 h in data set [3] was 38.2 µM. The ΔTm in data set [1] turned out to be 12.5 °C; in data set [2], 0.1 °C. The IC50 came out at 17.9 µM in [5], 28.7 µM in [7], 12.3 µM in data set [10] and 21.6 µM in data set [11]. The Kd in data set [6] was determined as 0.61 µM.

Regarding `CCN(CC)CCCC(=O)Nc1ccc(Nc2nc(-c3ccccc3NC(=O)CCCN(CC)CC)nc3ccccc23)cc1`, in data set [3], the IC50 at 48 h is above 50 µM. Moreover, in data set [4], the result was Active. The ΔTm in data set [1] was 13.6 °C; in [2], 0.9 °C. The IC50 in data set [5] stood at 27.3 µM; in data set [7], 32.5 µM; in [10], 21 µM; in data set [11] it was 24.5 µM. Moreover, the Kd in [6] is 0.54 µM; in data set [8], above 10 µM. Besides, the Selectivity ratio in data set [9] is above 18.5.

Regarding `CCN(CC)CCCOc1ccc(Nc2nc(N(CC)CC)nc3ccccc23)cc1`, in data set [3], the IC50 at 48 h came out at 8.1 µM. Moreover, the figures for the ΔTm in [1] and in data set [2] were 8.2 °C and 0.2 °C, respectively. For the same compound, the IC50 stood at 5.7 µM in data set [5], 2.3 µM in data set [7], 12.2 µM in data set [10] and 4.8 µM in [11]. The compound further had a Kd in data set [6] of 2.46 µM.

In the case of `CCN(CC)CC(=O)Nc1ccc(Nc2nc(-c3ccc(O)cc3)nc3ccccc23)cc1`, the IC50 at 48 h in [3] was determined as 12.9 µM. Also, the ΔTm in data set [1] stood at 7.2 °C; in [2], 0.7 °C. The IC50 in data set [5] was 12.9 µM; in data set [7], 21 µM; in data set [10], 13.3 µM; in data set [11] it was 27 µM. This compound registered a Kd in data set [6] of 6.3 µM.
